Results published in ChEMBL document CHEMBL1146021, “Calcium channel antagonists discovered by a multidisciplinary approach” (J Med Chem, 2006).
One block for each compound: values may come before it. Calls of active or inactive are those of the source.

Key:
Cavia porcellus [1] = organism: Cavia porcellus; experiment: Negative inotropic activity in guinea pig left atrium; type: functional; details: Cardiac atrium
In short: (§1)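 Guinea-pig left atria driven at 1 Hz (0.6-0.8 ms pulses, about 50% threshold voltage) in PSS, 35 °C, pH 7.4, 95% O2/5% CO2. Isometric tension recorded. Cumulative concentrations 0.01-100 μM in DMSO (≤0.3%), each to steady state. Percent decrease in developed tension, n = 4-6. EC50 by Probit analysis.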

Cavia porcellus [2] = organism: Cavia porcellus; experiment: Vasorelaxant activity assessed as inhibition of calcium-induced contraction of potassium ion-depolarized guinea pig aortic strips at 50 uM; type: functional, Aorta; parameters: scale not given: the % may be the effect or the level left
In short: (§2)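 Helicoidal guinea-pig aortic strips in aerated PSS at 35 °C, contracted with 80 mM KCl (K+ substituted for Na+). At plateau (about 45 min), compounds added cumulatively at 0.1-500 μM in DMSO vehicle. Relaxation measured isometrically. IC50 by Probit analysis, n = 6-8.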

Cavia porcellus [3] = organism: Cavia porcellus; experiment: Negative chronotropic activity in guinea pig right atrium at 5 uM; type: functional, Cardiac atrium
In short: (§3)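 Spontaneously beating guinea-pig right atria in PSS, 35 °C, pH 7.4, 95% O2/5% CO2. Cumulative concentrations 0.01-100 μM in DMSO (≤0.3% in bath), each to steady state. Rate decrease taken as percent of control (pretreatment 170-195 beats/min), n = 6-8. EC30 by Probit analysis.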

Cavia porcellus [4] = organism: Cavia porcellus; experiment: Negative inotropic activity in guinea pig left atrium at 50 uM; type: functional, Cardiac atrium; in short: as §1
Cavia porcellus [5] = organism: Cavia porcellus; experiment: Negative inotropic activity in guinea pig left atrium at 5 uM; type: functional, Cardiac atrium; in short: as §1
Cavia porcellus [6] = organism: Cavia porcellus; experiment: Vasorelaxant activity assessed as inhibition of calcium-induced contraction of potassium ion-depolarized guinea pig aortic strips at 100 uM; type: functional, Aorta; parameters: scale not given: the % may be the effect or the level left; in short: as §2
Cavia porcellus [7] = organism: Cavia porcellus; experiment: Negative chronotropic activity in guinea pig right atrium at 10 uM; type: functional, Cardiac atrium; in short: as §3
Cavia porcellus [8] = organism: Cavia porcellus; experiment: Cardiac activity in guinea pig heart measured as decrease in heart rate at 1 uM by ECG relative to control; type: functional; parameters: scale not given: the % may be the effect or the level left
In short: (§4)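 Langendorff-perfused isolated hearts from female guinea-pigs (300-400 g). Compounds given cumulatively at 0.001-1 μM, each step held to steady state (about 30 min). Read-outs: surface ECG (PR interval, heart rate), intraventricular balloon +(dP/dt)max and coronary perfusion pressure. Results given as percent change from basal at 1 μM, mean ± SEM.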

Cavia porcellus [9] = organism: Cavia porcellus; experiment: Cardiac activity in guinea pig heart measured as decrease in left ventricular pressure at 1 uM relative to control; type: functional; parameters: scale not given: the % may be the effect or the level left; in short: as §4
Cavia porcellus [10] = organism: Cavia porcellus; experiment: Antagonist activity against calcium channel assessed as inhibition of carbachol-induced tonic contraction of guinea pig ileum longitudinal smooth muscle; type: functional
In short: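 Guinea-pig ileum longitudinal smooth muscle segments (2 cm), 300-400 mg resting tension, 37 °C, oxygenated Hepes-buffered PSS at pH 7.4, equilibrated 1 h. Two control carbachol curves run 30 min apart. Test agent (10 μM) added 30 min before the carbachol curve. Isometric inhibition expressed as percent of control.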

Cavia porcellus [11] = organism: Cavia porcellus; experiment: Negative inotropic activity in guinea pig left ventricular papillary muscle; type: functional; details: Muscle tissue
Cavia porcellus [12] = organism: Cavia porcellus; experiment: Cardiac activity in guinea pig heart measured as prolongation of atrioventricular conduction time at 1 uM relative to control; type: functional; in short: as §4
Cavia porcellus [13] = organism: Cavia porcellus; experiment: Antagonist activity against calcium channel assessed as inhibition of calcium-induced contraction of potassium ion-depolarized guinea pig ileum longitudinal smooth muscle at 500 uM; type: functional; parameters: scale not given: the % may be the effect or the level left
In short: (§5)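 Guinea-pig ileum longitudinal smooth muscle segments (2 cm) held at 300-400 mg resting tension, 37 °C, in oxygenated (100% O2) Hepes-buffered PSS at pH 7.4. Isometric contraction recorded. Inhibition expressed as percentage of control. Probit log concentration–response analysis, n = 6-8.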

Cavia porcellus [14] = organism: Cavia porcellus; experiment: Negative chronotropic activity in guinea pig right atrium at 50 uM; type: functional, Cardiac atrium; in short: as §3
Cavia porcellus [15] = organism: Cavia porcellus; experiment: Cardiac activity in guinea pig heart measured as decrease in coronary perfusion pressure at 1 uM relative to control; type: functional; parameters: scale not given: the % may be the effect or the level left; in short: as §4
Cavia porcellus [16] = organism: Cavia porcellus; experiment: Antagonist activity against calcium channel assessed as inhibition of calcium-induced contraction of potassium ion-depolarized guinea pig ileum longitudinal smooth muscle; type: functional; in short: as §5
Cavia porcellus [17] = organism: Cavia porcellus; experiment: Negative inotropic activity in guinea pig left ventricular papillary muscle at 10 uM; type: functional, Muscle tissue
Cavia porcellus [18] = organism: Cavia porcellus; experiment: Negative inotropic activity in guinea pig left atrium at 1 uM; type: functional, Cardiac atrium; in short: as §1
Cavia porcellus [19] = organism: Cavia porcellus; experiment: Negative chronotropic activity in guinea pig right atrium at 100 uM; type: functional, Cardiac atrium; details: in the assay text read “50 uM” for “100 uM”; in short: as §3
Cavia porcellus [20] = organism: Cavia porcellus; experiment: Negative inotropic activity in guinea pig left atrium at 100 uM; type: functional, Cardiac atrium; details: in the assay text read “50 uM” for “100 uM”; in short: as §1
Cavia porcellus [21] = organism: Cavia porcellus; experiment: Negative inotropic activity in guinea pig left ventricular papillary muscle at 500 uM; type: functional, Muscle tissue
Cavia porcellus [22] = organism: Cavia porcellus; experiment: Antagonist activity against calcium channel assessed as inhibition of calcium-induced contraction of potassium ion-depolarized guinea pig ileum longitudinal smooth muscle at 100 uM; type: functional; parameters: scale not given: the % may be the effect or the level left; in short: as §5
Cavia porcellus [23] = organism: Cavia porcellus; experiment: Vasorelaxant activity assessed as inhibition of calcium-induced contraction of potassium ion-depolarized guinea pig aortic strips at 500 uM; type: functional, Aorta; parameters: scale not given: the % may be the effect or the level left; in short: as §2
Cavia porcellus [24] = organism: Cavia porcellus; experiment: Vasorelaxant activity assessed as inhibition of calcium-induced contraction of potassium ion-depolarized guinea pig aortic strips; type: functional; details: Aorta; in short: as §2
[25] = target: Voltage-dependent L-type calcium channel subunit alpha-1C (Rattus norvegicus, UniProt P22002); experiment: Inhibition of [3H]diltiazem binding to Sprague-Dawley rat cardiomyocytes at 100 uM relative to control; details: read-out: Activity
Sequence of Voltage-dependent L-type calcium channel subunit alpha-1C (P22002 whole entry, the tested form may be a part): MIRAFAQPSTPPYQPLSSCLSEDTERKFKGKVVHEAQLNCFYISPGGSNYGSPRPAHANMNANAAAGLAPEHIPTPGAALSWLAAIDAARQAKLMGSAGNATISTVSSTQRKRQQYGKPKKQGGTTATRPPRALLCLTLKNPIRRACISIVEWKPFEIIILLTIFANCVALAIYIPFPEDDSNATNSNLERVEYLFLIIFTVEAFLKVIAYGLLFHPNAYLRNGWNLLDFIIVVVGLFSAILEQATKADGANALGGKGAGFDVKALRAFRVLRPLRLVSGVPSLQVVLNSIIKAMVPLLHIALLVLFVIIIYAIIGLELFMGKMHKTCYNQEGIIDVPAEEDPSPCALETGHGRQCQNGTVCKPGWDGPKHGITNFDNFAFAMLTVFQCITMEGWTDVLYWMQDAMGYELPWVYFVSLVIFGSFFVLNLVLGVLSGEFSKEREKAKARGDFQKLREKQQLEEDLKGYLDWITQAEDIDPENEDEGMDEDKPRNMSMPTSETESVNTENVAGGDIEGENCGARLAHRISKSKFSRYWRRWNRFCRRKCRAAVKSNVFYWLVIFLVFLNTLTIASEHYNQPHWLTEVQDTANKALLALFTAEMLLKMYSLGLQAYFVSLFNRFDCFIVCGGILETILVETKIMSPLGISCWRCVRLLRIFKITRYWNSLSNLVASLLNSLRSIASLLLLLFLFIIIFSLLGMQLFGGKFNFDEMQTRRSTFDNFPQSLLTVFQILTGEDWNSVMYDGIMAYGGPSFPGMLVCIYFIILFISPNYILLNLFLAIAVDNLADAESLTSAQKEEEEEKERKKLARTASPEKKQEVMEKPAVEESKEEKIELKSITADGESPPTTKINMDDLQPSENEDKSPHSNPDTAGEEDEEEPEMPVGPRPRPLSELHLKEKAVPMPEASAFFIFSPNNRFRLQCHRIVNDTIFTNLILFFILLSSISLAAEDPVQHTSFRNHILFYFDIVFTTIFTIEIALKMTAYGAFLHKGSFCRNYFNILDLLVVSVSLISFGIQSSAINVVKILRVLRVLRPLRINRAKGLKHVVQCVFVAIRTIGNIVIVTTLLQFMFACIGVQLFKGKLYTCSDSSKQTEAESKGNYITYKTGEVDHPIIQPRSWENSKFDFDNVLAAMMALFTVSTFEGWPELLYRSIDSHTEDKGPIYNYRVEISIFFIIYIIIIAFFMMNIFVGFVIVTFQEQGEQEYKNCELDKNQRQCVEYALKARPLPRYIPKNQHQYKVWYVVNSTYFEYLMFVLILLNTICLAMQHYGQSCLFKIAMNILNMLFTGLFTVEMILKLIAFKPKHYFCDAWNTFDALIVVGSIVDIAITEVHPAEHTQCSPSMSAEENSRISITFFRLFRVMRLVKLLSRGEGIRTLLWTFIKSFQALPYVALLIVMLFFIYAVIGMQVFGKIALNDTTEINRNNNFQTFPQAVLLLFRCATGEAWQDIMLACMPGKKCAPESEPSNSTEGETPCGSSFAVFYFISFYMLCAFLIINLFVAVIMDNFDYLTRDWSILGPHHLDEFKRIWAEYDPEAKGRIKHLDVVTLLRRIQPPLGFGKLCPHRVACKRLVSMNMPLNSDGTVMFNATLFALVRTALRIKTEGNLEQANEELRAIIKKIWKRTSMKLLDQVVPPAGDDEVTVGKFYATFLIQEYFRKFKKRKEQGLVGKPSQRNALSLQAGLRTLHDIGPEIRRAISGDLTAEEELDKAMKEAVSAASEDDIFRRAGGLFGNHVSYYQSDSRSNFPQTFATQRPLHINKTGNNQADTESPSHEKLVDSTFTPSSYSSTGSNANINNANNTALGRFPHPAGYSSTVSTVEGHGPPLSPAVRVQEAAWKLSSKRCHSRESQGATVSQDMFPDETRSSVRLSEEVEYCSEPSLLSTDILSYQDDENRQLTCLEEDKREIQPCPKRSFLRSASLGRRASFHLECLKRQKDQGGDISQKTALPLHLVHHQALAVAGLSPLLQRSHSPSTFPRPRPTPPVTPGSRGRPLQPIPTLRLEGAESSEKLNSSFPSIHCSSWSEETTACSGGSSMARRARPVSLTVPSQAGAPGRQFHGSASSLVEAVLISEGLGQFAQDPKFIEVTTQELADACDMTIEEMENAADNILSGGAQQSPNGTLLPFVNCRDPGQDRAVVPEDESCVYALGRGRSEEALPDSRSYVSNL
In short: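 Cardiomyocytes from male Sprague-Dawley rats, isolated by Langendorff perfusion and stored frozen (200 μg per tube). Incubated with 5 nM [3H]diltiazem and test ligand (0.1 nM-100 μM) in 50 mM Tris pH 7.4, 25 °C, 90 min. Bound ligand separated by filtration. Nonspecific binding with 100 μM diltiazem. Triplicates. pIC50 from sigmoidal fit; Ki by Cheng-Prusoff.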

Cavia porcellus [26] = organism: Cavia porcellus; experiment: Negative inotropic activity in guinea pig left ventricular papillary muscle at 1 uM; type: functional, Muscle tissue

Compound: O=C(O)[C@@H]1CCCN1S(=O)(=O)c1ccccc1
EC50 (Cavia porcellus [1]): 0.91 µM
Activity (Cavia porcellus [2]): 3%
Activity (Cavia porcellus [3]): 22%
Activity (Cavia porcellus [4]): 66%

Compound: C[C@H]1CC(=O)[C@](C)(CC(=O)c2ccc(Cl)cc2)C(=O)C1
EC50 (Cavia porcellus [1]): 7.51 µM
Activity (Cavia porcellus [6]): 16%
Activity (Cavia porcellus [7]): 2%
Activity (Cavia porcellus [4]): 78%

Compound: CC(=O)c1ccccc1N1C(=O)CSCC1=O
Activity (Cavia porcellus [8]): 14%
Activity (Cavia porcellus [9]): 17%
Activity (Cavia porcellus [10]): inactive
EC50 (Cavia porcellus [1]): 0.4 µM
Activity (Cavia porcellus [2]): 5%
EC50 (Cavia porcellus [11]): 0.066 µM
Activity (Cavia porcellus [12]): 15%
Activity (Cavia porcellus [13]): 55%
Activity (Cavia porcellus [14]): 3%
Activity (Cavia porcellus [15]): 6%
Activity (Cavia porcellus [4]): 61%
EC50 (Cavia porcellus [16]): 124 µM
Activity (Cavia porcellus [17]): 89%

Compound: Cc1snc(S(=O)(=O)Cc2c(F)cccc2Cl)c1C#N
EC50 (Cavia porcellus [1]): 2.28 µM
Activity (Cavia porcellus [6]): 23%
Activity (Cavia porcellus [14]): 22%
Activity (Cavia porcellus [4]): 80%

Compound: CC(C)(C)N(OC(=O)c1ccccc1)C(=O)C(F)(F)F
EC50 (Cavia porcellus [1]): 6.13 µM
Activity (Cavia porcellus [6]): 10%
Activity (Cavia porcellus [19]): 7%
Activity (Cavia porcellus [20]): 52%

Compound: COC(=O)c1c(-c2c(Cl)cccc2Cl)noc1C
Activity (Cavia porcellus [8]): 4%
inhibition at 100 µM [25]: 59.6%
Activity (Cavia porcellus [9]): 31%
IC50 (Cavia porcellus [10]): 33.7 µM
EC50 (Cavia porcellus [1]): 0.92 µM
Activity (Cavia porcellus [22]): 99%
Activity (Cavia porcellus [2]): 30%
EC50 (Cavia porcellus [11]): 0.036 µM
Activity (Cavia porcellus [12]): 14%
Activity (Cavia porcellus [7]): 13%
Activity (Cavia porcellus [15]): inactive
Activity (Cavia porcellus [4]): 84%
EC50 (Cavia porcellus [16]): 6.65 µM
Activity (Cavia porcellus [26]): 87%

Compound: C=CCN(CC=C)S(=O)(=O)c1ccc(Cl)cc1
EC50 (Cavia porcellus [1]): 1.17 µM
Activity (Cavia porcellus [6]): 42%
Activity (Cavia porcellus [7]): 6%
Activity (Cavia porcellus [20]): 98%

The next compounds have a lower EC50 (Cavia porcellus [1]) than those just listed; values first:

EC50 (Cavia porcellus [1]): 0.31 µM
IC50 (Cavia porcellus [24]): 17.7 µM
Compound: C=CCN(c1ccccc1)S(=O)(=O)c1ccc(Cl)cc1
Activity (Cavia porcellus [18]): 73%
Activity (Cavia porcellus [23]): 54%
Activity (Cavia porcellus [7]): 5%

EC50 (Cavia porcellus [1]): 0.3 µM
Compound: CCN(c1ccccc1)S(=O)(=O)c1ccc(Cl)cc1
Activity (Cavia porcellus [5]): 90%
Activity (Cavia porcellus [6]): 46%
Activity (Cavia porcellus [3]): 7%

EC50 (Cavia porcellus [1]): 0.07 µM
Compound: CCO[C@]1(c2ccc(Br)cc2)SC=C(C)n2c1noc2=O
Activity (Cavia porcellus [18]): 58%
Activity (Cavia porcellus [6]): 11%
Activity (Cavia porcellus [7]): 16%

IC50 (Cavia porcellus [10]): 40 µM
EC50 (Cavia porcellus [1]): 0.04 µM
Compound: CCOC1(c2ccc(Br)cc2)SC=C(C)n2c1noc2=O (stereo unspecified)
Activity (Cavia porcellus [8]): 14%
Activity (Cavia porcellus [9]): 3%
Activity (Cavia porcellus [21]): 2%
Activity (Cavia porcellus [18]): 77%
Activity (Cavia porcellus [22]): 3%
Activity (Cavia porcellus [6]): 19%
Activity (Cavia porcellus [19]): 5%
Activity (Cavia porcellus [12]): 32%
Activity (Cavia porcellus [15]): 9%
